Reference: ChEMBL document CHEMBL2062515, “Synthesis and evaluation of novel radioligands for positron emission tomography imaging of metabotropic glutamate receptor subtype 1 (mGluR1) in rodent brain” (J Med Chem, 2012)

Tests used:
[1] = tested on: Heart; assay: Biodistribution in mouse heart at 4.8 MBq/140 uL, iv after 5 mins by gamma counting; type: ADME, organism-based; conditions: in vivo
Procedure, shortened: (§1)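 Mice received the radioligand in saline by tail vein (4.8 MBq/140 μL, 40 pmol). Four mice per time point were killed by cervical dislocation at 1, 5, 15, 30 and 60 min. Tissues were removed quickly and counted in an autogamma counter. Data are decay-corrected % injected dose per gram of wet tissue, mean ± SE, n = 4.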

[2] = tested on: Mus musculus; assay: Biodistribution in mouse small intestine at 4.8 MBq/140 uL, iv after 1 min by gamma counting; type: ADME, organism-based; conditions: in vivo
Procedure, shortened: (§2)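 [¹¹C]radioligand in saline (4.8 MBq/140 μL, 40 pmol) injected via tail vein; four mice per time point killed by cervical dislocation at 1, 5, 15, 30, 60 min. Tissues (small intestine including contents) removed, counted in autogamma counter, decay-corrected, expressed as % injected dose per gram wet tissue; mean SE, n = 4.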

[3] = tested on: Muscle tissue; assay: Biodistribution in mouse muscle at 4.8 MBq/140 uL, iv after 30 mins by gamma counting; type: ADME, organism-based; conditions: in vivo, 0.5 h; procedure, shortened: as §1
[4] = tested on: Spleen; assay: Biodistribution in mouse spleen at 4.8 MBq/140 uL, iv after 30 mins by gamma counting; type: ADME, organism-based; conditions: in vivo, 0.5 h; procedure, shortened: as §2
[5] = tested on: Mus musculus; assay: Biodistribution in mouse small intestine at 4.8 MBq/140 uL, iv after 5 mins by gamma counting; type: ADME, organism-based; conditions: in vivo; procedure, shortened: as §2
[6] = Metabolic stability in Sprague-Dawley rat brain assessed as compound remaining after 90 mins; type: ADME, tissue-based; conditions: read-out: Stability
[7] = tested on: Cerebellum; assay: Drug uptake in wild type mouse cerebellum at 17 MBq, iv up to 60 mins by PET analysis; type: ADME, organism-based; conditions: in vivo, 1 h
[8] = tested on: Spleen; assay: Biodistribution in mouse spleen at 4.8 MBq/140 uL, iv after 15 mins by gamma counting; type: ADME, organism-based; conditions: in vivo, 0.25 h; procedure, shortened: as §2
[9] = tested on: Heart; assay: Biodistribution in mouse heart at 4.8 MBq/140 uL, iv after 60 mins by gamma counting; type: ADME, organism-based; conditions: in vivo, 1 h; procedure, shortened: as §1
[10] = tested on: Striatum; assay: Drug uptake in Sprague-Dawley rat striatum at 16 MBq administered as bolus infusion after 90 mins by PET analysis; type: ADME, organism-based; conditions: in vivo, iv, 1.5 h
[11] = tested on: Muscle tissue; assay: Biodistribution in mouse muscle at 4.8 MBq/140 uL, iv after 60 mins by gamma counting; type: ADME, organism-based; conditions: in vivo, 1 h; procedure, shortened: as §2
[12] = tested on: Mus musculus; assay: Biodistribution in mouse testis at 4.8 MBq/140 uL, iv after 60 mins by gamma counting; type: ADME, organism-based; conditions: in vivo, 1 h; procedure, shortened: as §2
[13] = tested on: Muscle tissue; assay: Biodistribution in mouse muscle at 4.8 MBq/140 uL, iv after 15 mins by gamma counting; type: ADME, organism-based; conditions: in vivo, 0.25 h; procedure, shortened: as §1
[14] = tested on: Brain; assay: Biodistribution in mouse brain at 4.8 MBq/140 uL, iv after 60 mins by gamma counting; type: ADME, organism-based; conditions: in vivo, 1 h; procedure, shortened: as §1
[15] = tested on: Kidney; assay: Biodistribution in mouse kidney at 4.8 MBq/140 uL, iv after 30 mins by gamma counting; type: ADME, organism-based; conditions: in vivo, 0.5 h; procedure, shortened: as §1
[16] = tested on: Cerebellum; assay: Drug uptake in Sprague-Dawley rat cerebellum at 16 MBq administered as bolus infusion after 90 mins by PET analysis; type: ADME, organism-based; conditions: in vivo, iv, 1.5 h
[17] = tested on: Mus musculus; assay: Biodistribution in mouse testis at 4.8 MBq/140 uL, iv after 1 min by gamma counting; type: ADME, organism-based; conditions: in vivo; procedure, shortened: as §2
[18] = tested on: Spleen; assay: Biodistribution in mouse spleen at 4.8 MBq/140 uL, iv after 60 mins by gamma counting; type: ADME, organism-based; conditions: in vivo, 1 h; procedure, shortened: as §2
[19] = tested on: Lung; assay: Biodistribution in mouse lung at 4.8 MBq/140 uL, iv after 15 mins by gamma counting; type: ADME, organism-based; conditions: in vivo, 0.25 h; procedure, shortened: as §1
[20] = tested on: Brain; assay: Biodistribution in mouse brain at 4.8 MBq/140 uL, iv after 1 min by gamma counting; type: ADME, organism-based; conditions: in vivo; procedure, shortened: as §1
[21] = tested on: Striatum; assay: Drug uptake in Sprague-Dawley rat striatum at 16 MBq administered as bolus infusion after 45 mins by PET analysis; type: ADME, organism-based; conditions: in vivo, iv, 0.75 h
[22] = tested on: Plasma; assay: Metabolic stability in Sprague-Dawley rat plasma assessed as compound remaining after 90 mins; type: ADME, cell-free; conditions: 1.5 h
[23] = tested on: Thalamus; assay: Drug uptake in Sprague-Dawley rat thalamus at 17 MBq administered as bolus infusion by PET analysis in presence of N-[4-[6-(isopropylamino)pyrimidin-4-yl]-1,3-thiazol-2-yl]-4-methoxy-N-methylbenzamide; type: ADME, organism-based; conditions: in vivo, iv
[24] = tested on: Mus musculus; assay: Biodistribution in mouse testis at 4.8 MBq/140 uL, iv after 30 mins by gamma counting; type: ADME, organism-based; conditions: in vivo, 0.5 h; procedure, shortened: as §2
[25] = tested on: Mus musculus; assay: Biodistribution in mouse small intestine at 4.8 MBq/140 uL, iv after 15 mins by gamma counting; type: ADME, organism-based; conditions: in vivo, 0.25 h; procedure, shortened: as §2
[26] = tested on: Brain; assay: Biodistribution in mouse brain at 4.8 MBq/140 uL, iv after 15 mins by gamma counting; type: ADME, organism-based; conditions: in vivo, 0.25 h; procedure, shortened: as §1
[27] = Ratio of drug uptake in cerebellum to pons of Sprague-Dawley rat at 16 MBq administered as bolus infusion; conditions: in vivo, iv
[28] = tested on: Thalamus; assay: Drug uptake in Sprague-Dawley rat thalamus at 17 MBq administered as bolus infusion by PET analysis in presence of JNJ16259685; type: ADME, organism-based; conditions: in vivo, iv
[29] = tested on: Thalamus; assay: Drug uptake in wild type mouse thalamus at 17 MBq, iv up to 60 mins by PET analysis; type: ADME, organism-based; conditions: in vivo, 1 h
[30] = tested on: Muscle tissue; assay: Biodistribution in mouse muscle at 4.8 MBq/140 uL, iv after 5 mins by gamma counting; type: ADME, organism-based; conditions: in vivo; procedure, shortened: as §2
[31] = tested on: Blood; assay: Biodistribution in mouse blood at 4.8 MBq/140 uL, iv after 60 mins by gamma counting; type: ADME, organism-based; conditions: in vivo, 1 h; procedure, shortened: as §1
[32] = tested on: Liver; assay: Biodistribution in mouse liver at 4.8 MBq/140 uL, iv after 5 mins by gamma counting; type: ADME, organism-based; conditions: in vivo; procedure, shortened: as §1
[33] = tested on: Kidney; assay: Biodistribution in mouse kidney at 4.8 MBq/140 uL, iv after 15 mins by gamma counting; type: ADME, organism-based; conditions: in vivo, 0.25 h; procedure, shortened: as §1
[34] = tested on: Liver; assay: Biodistribution in mouse liver at 4.8 MBq/140 uL, iv after 1 min by gamma counting; type: ADME, organism-based; conditions: in vivo; procedure, shortened: as §1
[35] = tested on: Liver; assay: Biodistribution in mouse liver at 4.8 MBq/140 uL, iv after 60 mins by gamma counting; type: ADME, organism-based; conditions: in vivo, 1 h; procedure, shortened: as §1
[36] = tested on: Mus musculus; assay: Biodistribution in mouse small intestine at 4.8 MBq/140 uL, iv after 60 mins by gamma counting; type: ADME, organism-based; conditions: in vivo, 1 h; procedure, shortened: as §2
[37] = tested on: Striatum; assay: Drug uptake in Sprague-Dawley rat striatum at 17 MBq administered as bolus infusion by PET analysis in presence of JNJ16259685; type: ADME, organism-based; conditions: in vivo, iv
[38] = tested on: Cerebellum; assay: Drug uptake in Sprague-Dawley rat cerebellum at 16 MBq administered as bolus infusion after 45 mins post injection by PET analysis; type: ADME, organism-based; conditions: in vivo, iv, 0.75 h
[39] = tested on: Blood; assay: Biodistribution in mouse blood at 4.8 MBq/140 uL, iv after 5 mins by gamma counting; type: ADME, organism-based; conditions: in vivo; procedure, shortened: as §1
[40] = tested on: Blood; assay: Biodistribution in mouse blood at 4.8 MBq/140 uL, iv after 30 mins by gamma counting; type: ADME, organism-based; conditions: in vivo, 0.5 h; procedure, shortened: as §1
[41] = tested on: Lung; assay: Biodistribution in mouse lung at 4.8 MBq/140 uL, iv after 1 min by gamma counting; type: ADME, organism-based; conditions: in vivo; procedure, shortened: as §1
[42] = tested on: Striatum; assay: Drug uptake in Sprague-Dawley rat striatum at 17 MBq administered as bolus infusion by PET analysis in presence of N-[4-[6-(isopropylamino)pyrimidin-4-yl]-1,3-thiazol-2-yl]-4-methoxy-N-methylbenzamide; type: ADME, organism-based; conditions: in vivo, iv
[43] = tested on: Blood; assay: Biodistribution in mouse blood at 4.8 MBq/140 uL, iv after 1 min by gamma counting; type: ADME, organism-based; conditions: in vivo; procedure, shortened: as §1
[44] = tested on: Liver; assay: Biodistribution in mouse liver at 4.8 MBq/140 uL, iv after 15 mins by gamma counting; type: ADME, organism-based; conditions: in vivo, 0.25 h; procedure, shortened: as §1
[45] = tested on: Mus musculus; assay: Biodistribution in mouse testis at 4.8 MBq/140 uL, iv after 5 mins by gamma counting; type: ADME, organism-based; conditions: in vivo; procedure, shortened: as §2

Structure (SMILES): CC(C)Nc1cc(-c2csc(N(C)C(=O)c3ccc(O[11CH3])cc3)n2)ncn1
- Drug uptake [1]: 2.09 % ID/g
- Drug uptake [2]: 3.65 % ID/g
- Drug uptake [3]: 0.64 % ID/g
- Drug uptake [4]: 2.14 % ID/g
- Drug uptake [5]: 4.55 % ID/g
- remaining at 1.5 h [6]: > 80%
- Drug uptake [7]: Active
- Drug uptake [8]: 1.98 % ID/g
- Drug uptake [9]: 0.81 % ID/g
- Drug uptake [10]: 80%
- Drug uptake [11]: 0.52 % ID/g
- Drug uptake [12]: 0.33 % ID/g
- Drug uptake [13]: 0.95 % ID/g
- Drug uptake [14]: 1.85 % ID/g
- Drug uptake [15]: 3.32 % ID/g
- Drug uptake [16]: 90%
- Drug uptake [17]: 0.72 % ID/g
- Drug uptake [18]: 2.36 % ID/g
- Drug uptake [19]: 1.91 % ID/g
- Drug uptake [20]: 3.1 % ID/g
- Drug uptake [21]: Active
- Stability [22]: Unstable
- Drug uptake [23]: Not Active
- Drug uptake [24]: 0.38 % ID/g
- Drug uptake [25]: 4.98 % ID/g
- Drug uptake [26]: 3.14 % ID/g
- Ratio [27]: 6.98
- Drug uptake [28]: Not Active
- Drug uptake [29]: Active
- Drug uptake [30]: 1.22 % ID/g
- Drug uptake [31]: 0.64 % ID/g
- Drug uptake [32]: 8.34 % ID/g
- Drug uptake [33]: 3.78 % ID/g
- Drug uptake [34]: 8.16 % ID/g
- Drug uptake [35]: 3.97 % ID/g
- Drug uptake [36]: 3.97 % ID/g
- Drug uptake [37]: Not Active
- Drug uptake [38]: Active
- Drug uptake [39]: 1.95 % ID/g
- Drug uptake [40]: 0.67 % ID/g
- Drug uptake [41]: 5.17 % ID/g
- Drug uptake [42]: Not Active
- Drug uptake [43]: 3.79 % ID/g
- Drug uptake [44]: 5.57 % ID/g
- Drug uptake [45]: 0.83 % ID/g
